We go through 17 compounds from ChEMBL document CHEMBL5150059, “Transcriptional Inhibition of MicroRNA miR-122 by Small Molecules Reduces Hepatitis C Virus Replication in Liver Cells” (J Med Chem, 2022).

As usually defined, the pKd is −log10 of the Kd, conventionally taken in molar units. As a reminder, the inhibition is the change of the read-out against control, counted positive when it falls. A word on the residual activity: it is the signal under treatment as a percentage of the control signal.

SMILES strings stand for the structures. pKd: −log10 of the molar value.

The subject of one test is microRNA 122. Nature of the test: Inhibition of miR-122 in human Huh-7 cells expressing renilla luciferase gene assessed as relative luciferase unit after 48 hrs by dual luciferase assay relative to control. Format: cell-based. Details: concentration or dose not given beside the values.
Conditions: not given
A digest of the protocol:
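Huh7-miR122 stable line (miR-122 site in the Renilla luciferase 3′ UTR, kept in 500 μg/mL G418), seeded 15,000/well. After overnight incubation, treated 48 h with compound or DMSO (0.1% final) in triplicate. Renilla and firefly read by dual luciferase; Renilla normalized to firefly. Dose–response used for EC50.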
Take `COc1cc(C)c(C(C)C)cc1S(=O)(=O)Nc1ncccc1C`: the Activity was 135%.

For the compound `COc1cc2c(cc1S(=O)(=O)n1cnc(C)c1)CCCC2`, the Activity stood at 33.3%.

Take `COc1cc(C)c(C(C)C)cc1S(=O)(=O)n1cnc2ccccc21`: the Activity is 75%.

Regarding `COc1cc(C)c(C(C)C)cc1S(=O)(=O)n1cccc1`, the Activity came to 29%. Same read-out and setting: with `COc1cc(C)c(C(C)C)cc1S(=O)(=O)Nc1ccccn1` the figure was 88%; with `CCc1nccn1S(=O)(=O)c1cc(C(C)C)c(C)cc1OC`, 40%; with `COc1cc(C)c(C(C)C)cc1S(=O)(=O)n1ccc(C)c1`, 57%. Same read-out and setting: next, `COc1cc(C)c(C(C)C)cc1S(=O)(=O)Nc1ccccc1`: 47%; `COc1cc(C)c(C(C)C)cc1S(=O)(=O)n1cnc(Cl)c1Cl`: 4%. Same read-out and setting: next, `C#CCOc1cc(C)c(C(C)C)cc1S(=O)(=O)n1cnc(C)c1`: 50%; `COc1cc(C)c(C(C)C)cc1S(=O)(=O)n1cc(C)cn1`: 32%. For the compound `COc1cc(C)c(C(C)C)cc1S(=O)(=O)N(C)c1cccc(C)n1`, the Activity is 107%. For the compound `COc1cc(C)c(C(C)C)cc1S(=O)(=O)N(C)c1cccc(C)c1`, the Activity was found to be 122%.

Regarding `COc1cc(C)c(C(C)C)cc1S(=O)(=O)n1ccnc1`, the Activity came out at 33%. Turning to `COc1cc(C)c(C(C)C)cc1S(=O)(=O)n1ccc2ccccc21`, the Activity is 55%.

For `COc1cc(C)c(C(C)C)cc1S(=O)(=O)n1cnc([N+](=O)[O-])c1`, the Activity worked out at 61.1%.

System in the next test: not listed separately
Nature of the test: Effect on non-miR-122 pathway in human Huh-7 cells harboring psi-check empty vector assessed as increase in luminescence at 10 uM after 48 hrs by dual luciferase assay relative to control. It counts as functional.
Conditions: not given
A digest of the protocol:
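Huh7 cells transfected with psiCHECK-empty reporter (miR-122 site replaced by a non-targeted linker) for 2 h. Medium then replaced with compound at 10 μM or DMSO (0.1% final), in triplicate. Renilla/firefly read by dual luciferase after 48 h, normalized to DMSO. At least three independent experiments, mean ± SD.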
As to `COc1cc(C)c(C(C)C)cc1S(=O)(=O)N(C)c1cccc(C)n1`, the Activity came out at 117%. The same measure, in the same setting: with `COc1cc(C)c(C(C)C)cc1S(=O)(=O)N(C)c1cccc(C)c1` the figure was 103%.

System in another test: not listed separately
Put plainly: Binding affinity to recombinant C-terminal His-tagged […] (147 to 377 residues) (unknown origin) expressed in Escherichia coli by spectrofluorometer analysis. Details: species or system Homo sapiens.
Conditions: not given
A digest of the protocol:
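His-tagged HNF4α ligand-binding domain (aa 147–377) expressed and purified from E. coli. 200 nM protein in PBS pH 7.4 titrated with increasing compound at 25 °C. Intrinsic Trp/Tyr fluorescence read at 330 nm (excitation 280 nm), corrected for buffer and ligand alone. Intensity change versus concentration fitted to Hill equation for KD. Two independent experiments.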
With `Cc1ccc([N+](=O)[O-])cc1S(=O)(=O)n1c(C)nc2ccccc21`, the pKd was 6.08.

The subject of another test is HEK293. Nature of the test: Inhibition of […] (unknown origin) transfected in HEK293 cells coexpressing CYP26A1 assessed as reduction in luciferase expression at 25 uM after 48 hrs dual luciferase assay. It counts as cell-based. As to conditions: Homo sapiens. The procedure, abridged: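 HEK293T cells (no endogenous HNF4α) co-transfected for 4 h with CYP26A1 promoter–firefly luciferase reporter, HNF4α expression plasmid and Renilla control plasmid. Then treated 48 h with 25 μM compound or DMSO (0.25% final). Read by dual luciferase assay, normalized to DMSO.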
On to `Cc1ccc([N+](=O)[O-])cc1S(=O)(=O)n1c(C)nc2ccccc21`, for which the inhibition is 50%.

The next test deals with Renilla. Nature of the test: Inhibition of recombinant renilla luciferase at 10 uM using coelenterazine as substrate incubated for 10 mins by luminescence based microplate reader analysis relative to control; values are per cent of control.
Conditions: not given
Turning to `COc1cc(C)c(C(C)C)cc1S(=O)(=O)Nc1ncccc1C`, the residual activity amounted to 17%.

Regarding `COc1cc(C)c(C(C)C)cc1S(=O)(=O)n1cnc2ccccc21`, the residual activity turned out to be 45%. On to `COc1cc(C)c(C(C)C)cc1S(=O)(=O)Nc1ccccn1`, for which the residual activity came out at 8%. On to `COc1cc(C)c(C(C)C)cc1S(=O)(=O)n1ccc(C)c1`, for which the residual activity was 87%. Still for that read-out and setting: next, `C#CCOc1cc(C)c(C(C)C)cc1S(=O)(=O)n1cnc(C)c1`: 97%.

On to `COc1cc(C)c(C(C)C)cc1S(=O)(=O)N(C)c1cccc(C)n1`, for which the residual activity turned out to be 100%.

`COc1cc(C)c(C(C)C)cc1S(=O)(=O)N(C)c1cccc(C)c1`: the residual activity amounted to 78%.

For the compound `COc1cc(C)c(C(C)C)cc1S(=O)(=O)n1ccc2ccccc21`, the residual activity was 94%. Still for that read-out and setting: with `COc1cc(C)c(C(C)C)cc1S(=O)(=O)n1cnc([N+](=O)[O-])c1` the figure was 67%.
